How the values were obtained:
[1] = target: GABA-A receptor; anion channel (Bos taurus) (UniProt P10063+P08220+P20237+P08219+P10064+P22300); assay: Inhibition of specific [3H]flunitrazepam binding to Benzodiazepine receptor in bovine brain membranes at 34 uM; format: cell membranes
[2] = target: GABA-A receptor; anion channel; assay: Inhibitory concentration against [3H]flunitrazepam binding to Benzodiazepine receptor in bovine brain membranes; format: cell membranes
How it was run: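 Membranes were made by homogenizing in ice-cold 0.32 M sucrose with protease inhibitors, spinning at 48000g, and osmotically shocking in 50 mM Tris-HCl. Membranes (0.4-0.5 mg protein, Lowry) were incubated with 1.0 nM [3H]flunitrazepam in 50 mM Tris-HCl at 0 °C for 90 min, then filtered and counted by scintillation. Nonspecific binding was defined with 10 μM diazepam. IC50 came from log-probit analysis of 4-6 concentrations, each in triplicate.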

Row | inhibition [1] | IC50 [2] | Structure (SMILES)
1 | 49% | – | Cc1nn(-c2cccc(Cl)c2)c2c1c(N1CCN(C)CC1)nc1ccccc12
2 | 21% | – | Cc1cccc(-n2nc(C)c3c(Cl)nc4ccccc4c32)c1
3 | 96% | 1 µM | Cc1nn(-c2cccc(Cl)c2)c2c1c(=O)n(C)c1ccccc21
4 | 94% | 4.4 µM | Cc1nn(-c2cccc(Cl)c2)c2c1c(O)nc1ccccc12
5 | 18% | – | COc1nc2ccccc2c2c1c(C)nn2-c1cccc(Cl)c1
6 | 70% | 22 µM | Cc1nn(-c2ccc(Cl)cc2)c2c1c(O)nc1ccccc12
7 | 97% | 9 µM | Cc1cccc(-n2nc(C)c3c(O)nc4ccccc4c32)c1
8 | 21% | – | Cc1nn(-c2cccc(Cl)c2)c2c1c(Cl)nc1ccccc12
9 | 24% | – | Cc1nn(-c2cccc(Cl)c2)c2c1c(N1CCOCC1)nc1ccccc12

The remaining lines, values behind:

Row | Structure (SMILES) | inhibition [1] | IC50 [2]
10 | Cc1nn(-c2ccc(Cl)cc2)c2c1c(=O)n(C)c1ccccc21 | 78% | 2.7 µM
11 | Cc1ccc(-n2nc(C)c3c(O)nc4ccccc4c32)cc1 | 65% | –
12 | Cc1cccc(-n2nc(C)c3c(N4CCN(C)CC4)nc4ccccc4c32)c1 | 44% | –
13 | Cc1cccc(-n2nc(C)c3c(=O)n(C)c4ccccc4c32)c1 | 95% | 0.26 µM
14 | Cc1nn(-c2ccccc2)c2c1c(O)nc1ccccc12 | 62% | –
15 | Cc1[nH]nc2c1c(=O)[nH]c1ccccc12 | 47% | –
16 | Cc1nn(-c2ccccc2)c2c1c(N1CCN(C)CC1)nc1ccccc12 | 41% | –
17 | Cc1nn(-c2ccc(Cl)cc2)c2c1c(N1CCN(C)CC1)nc1ccccc12 | 23% | –
18 | Cc1nn(-c2ccccc2)c2c1c(=O)n(C)c1ccccc21 | 85% | 3.4 µM
19 | Cc1cccc(-n2nc(C)c3c(N4CCOCC4)nc4ccccc4c32)c1 | 7% | –
20 | Cc1nn(-c2ccccc2)c2c1c(N1CCOCC1)nc1ccccc12 | 8% | –
21 | Cc1ccc(-n2nc(C)c3c(=O)n(C)c4ccccc4c32)cc1 | 63% | –

From ChEMBL document CHEMBL1123403, “Pyrazolo[4,5-c]quinolines. 2. Synthesis and specific inhibition of benzodiazepine receptor binding” (J Med Chem, 1986)
